In paper PMC7498158 (Journal of Medicinal Chemistry, 2020):

Test system: PLAAT2–5
Experiment: gel-based competitive ABPP, statements for all tested PLAAT members
Assay type: biochemical, human
Conditions: for hit potency for all tested PLAAT members (in words): focused library screen; for activity on PLAAT2–5 (in words): 10 μM inhibitor, 30 min, active = residual protein labeling ≤50%
Outline: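 Human PLAAT cDNA (C-terminal FLAG, pcDNA3.1) was PEI-transfected into HEK293T; cytosol came from a 100,000g spin. Cytosol was preincubated with test compound (30 min, rt), then MB064 (20 min, rt). Conditions: PLAAT2 0.25 μg/μL, 250 nM; PLAAT3 0.5 μg/μL, 250 nM; PLAAT4/5 1 μg/μL, 500 nM. In-gel fluorescence was normalized to Coomassie, in triplicate. Single-concentration screen or IC50 from dose–response curves.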

SMILES: O=C(CCc1ccc(Cl)cc1)C(=O)NCCc1ccccc1 [Compound 1, 4-(4-Chlorophenyl)-2-oxo-N-phenethylbutanamide]
- hit potency for all tested PLAAT members (in words): submicromolar

SMILES: O=C(CCc1ccc(Cl)cc1)C(=O)NCCCCc1ccccc1 [Compound 2]
- hit potency for all tested PLAAT members (in words): submicromolar

SMILES: O=C(NCc1ccccc1)C(F)(F)C(O)CCc1ccccc1 (stereo not drawn) [Compound 3]
- activity on PLAAT2–5 (in words): inactive

SMILES: CCOC(=O)C(F)(F)C(O)CCc1ccccc1 (stereo not drawn) [Compound 4]
- activity on PLAAT2–5 (in words): inactive

SMILES: CN(CCc1ccccc1)C(=O)C(=O)CCc1ccc(Cl)cc1 [Compound 12]
- activity on PLAAT2–5 (in words): complete loss of activity

SMILES: O=C(CCc1ccc(Cl)cc1)C(=O)N1CCCCC1 [Compound 13]
- activity on PLAAT2–5 (in words): did not show any activity

SMILES: CN(C)C(=O)C(=O)CCc1ccc(Cl)cc1 [Compound 14]
- activity on PLAAT2–5 (in words): did not show any activity

SMILES: O=C(CCc1ccc(Cl)cc1)C(=O)N1CCOCC1 [Compound 15]
- activity on PLAAT2–5 (in words): did not show any activity

SMILES: CN1CCN(C(=O)C(=O)CCc2ccc(Cl)cc2)CC1 [Compound 16]
- activity on PLAAT2–5 (in words): did not show any activity

SMILES: COCCN(CCOC)C(=O)C(=O)CCc1ccc(Cl)cc1 [Compound 17]
- activity on PLAAT2–5 (in words): did not show any activity

SMILES: CCN(CCc1ccccc1)C(=O)C(=O)CCc1ccc(Cl)cc1 [Compound 22]
- activity on PLAAT2–5 (in words): did not show any activity

SMILES: O=C(NCCc1ccccc1)C(O)CCc1ccc(Cl)cc1 (stereo not drawn) [Compound 23, 4-(4-Chlorophenyl)-2-hydroxy-N-phenethylbutanamide]
- activity on PLAAT2–5 (in words): no activity
